The source of these data is ChEMBL document CHEMBL4613245, “Arenicolins: C-Glycosylated Depsides from Penicillium arenicola” (J Nat Prod, 2020).

pIC50: −log10 of the molar value. Active and inactive are the calls of the source. No cut-off for these calls is given here.

The test system of experiment [1] is IMR-32. Nature of the experiment: Cytotoxicity against human IMR32 cells after 48 hrs by CellTiter-Glo assay. The conditions noted are these: for pIC50: IMR-32, 48 h. The class given is functional, cell-based. In outline:
(§1)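 Cells plated at 2000/well and preincubated 2 h, then exposed for 48 h to serial dilutions from 0.3 to 30.0 μM. Controls were 5-FU (positive) and fresh medium (negative). Each concentration ran in triplicate, and viability was read by CellTiter-Glo luminescence per the kit protocol.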
In general terms: ATP-based viability assays read luminescence as a measure of living cells.

Experiment [2] concerns HCT-116. Nature of the experiment: Cytotoxicity against human HCT116 cells after 48 hrs by CellTiter-Glo assay. In kind it is functional, cell-based. The settings on record: for pIC50: HCT-116, 48 h. An outline of the steps: as §1
A further experiment relates to Staphylococcus aureus. As to the kind of experiment: Antibacterial activity against Staphylococcus aureus ATCC 43300 at 100 ug/ml incubated for 24 to 48 hrs. The class given is functional, organism-based. An outline of the steps:
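Agar well diffusion: sample dissolved in DMSO at 0.1 mg/mL, 10 μL applied to a 4 mm well cut in YM agar seeded with an overnight S. aureus ATCC 43300 culture; plates held at 37 °C and read for inhibition zones after 24–48 h.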

The next experiment has as its system Candida albicans. Nature of the experiment: Antifungal activity against Candida albicans ATCC 10231 at 100 ug/ml measured at 24 hrs by agar well diffusion method. In general terms: A growth-free zone around the sample is the usual read-out of agar diffusion tests.
Another experiment deals with Cryptococcus neoformans. As to the kind of experiment: Antifungal activity against Cryptococcus neoformans H99 at 100 ug/ml measured at 48 hrs by agar well diffusion method. The conditions noted are these: var grubii H99.
For experiment [3], the system named is BT-474. Nature of the experiment: Cytotoxicity against human BT474 cells after 48 hrs by CellTiter-Glo assay. The class given is functional, cell-based. An outline of the steps: as §1
Experiment [4] relates to HCT-116. As to the kind of experiment: Cytotoxicity against human HCT116 cells up to 30 uM after 48 hrs by CellTiter-Glo assay. The class given is functional, cell-based. In outline: as §1
Experiment [5] deals with IMR-32. Nature of the experiment: Cytotoxicity against human IMR32 cells up to 30 uM after 48 hrs by CellTiter-Glo assay. The class given is functional, cell-based. In outline:
as §1

For experiment [6], the system named is BT-474. As to the kind of experiment: Cytotoxicity against human BT474 cells up to 30 uM after 48 hrs by CellTiter-Glo assay. In kind it is functional, cell-based. In outline: as §1

What is called pIC50 is the negative decadic logarithm of the IC50, by convention in mol/L. Low readings indicate a large IC50, high ones a small IC50. In the case of `CCCCCCCc1cc(OC(=O)c2c(CCCCCCC)cc(O)c([C@@H]3O[C@H](CO)[C@@H](O)[C@H](O)[C@H]3O)c2O)cc(O)c1C(=O)O[C@@H]1C(=O)C(CO)=C[C@@H](O)[C@H]1O`, the Activity result with IMR-32 [1], with HCT-116 [2] and with BT-474 [3] was “Dose-dependent effect” throughout. Also, the negative logarithm of the IC50 (pIC50) with IMR-32 [1] is 5.22; with HCT-116 [2], 5.14; with BT-474 [3] (BT-474, 48 h), 5.01. Moreover, the result with Staphylococcus aureus, in the experiment on Candida albicans and in the experiment on Cryptococcus neoformans was inactive.
Turning to `O=c1[nH]cc(F)c(=O)[nH]1` [FLUOROURACIL], the negative logarithm of the IC50 (pIC50) in the experiment on IMR-32 [1] is 5.24; in the experiment on HCT-116 [2] it was 5.19.
For `CCCCCCCc1cc(OC(=O)c2c(CCCCCCC)cc(O)c([C@@H]3O[C@H](CO)[C@@H](O)[C@H](O)[C@H]3O)c2O)cc(O)c1C(=O)O`, the outcome with HCT-116 [4], in the experiment with Staphylococcus aureus, with Candida albicans, in the experiment on Cryptococcus neoformans, in the experiment on IMR-32 [5] and in the experiment with BT-474 [6] was inactive.
